The source made the active and inactive calls. No cut-off for these calls is given here.
Key:
[1] = target: T1, Monoacylglycerol lipase ABHD6 (Homo sapiens) (UniProt Q9BV23); assay: Reversible inhibition of human ABHD6 expressed in HEK293 cells at 1 uM pre-incubated for 10 mins before 2-AG substrate addition followed by rapid 40 fold compound dilution measured after 10 to 90 mins by HPLC method; assay type: cell-based
T1 sequence (whole entry): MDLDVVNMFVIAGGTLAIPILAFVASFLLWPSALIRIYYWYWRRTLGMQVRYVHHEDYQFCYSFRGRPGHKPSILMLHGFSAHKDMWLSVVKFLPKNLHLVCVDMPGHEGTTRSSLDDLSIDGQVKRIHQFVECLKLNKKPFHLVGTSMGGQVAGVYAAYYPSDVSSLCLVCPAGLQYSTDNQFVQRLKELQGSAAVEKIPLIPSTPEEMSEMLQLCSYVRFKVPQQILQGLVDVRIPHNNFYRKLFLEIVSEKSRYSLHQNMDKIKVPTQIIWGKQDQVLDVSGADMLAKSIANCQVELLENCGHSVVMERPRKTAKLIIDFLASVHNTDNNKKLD

[2] = target: T2, Fatty-acid amide hydrolase 1 (Homo sapiens) (UniProt O00519); assay: Inhibition of human FAAH expressed in COS7 cell membranes at 10 uM pre-incubated for 10 mins before [3H]-AEA substrate addition by liquid scintillation counting; settings: COS-7
T2 sequence (whole entry): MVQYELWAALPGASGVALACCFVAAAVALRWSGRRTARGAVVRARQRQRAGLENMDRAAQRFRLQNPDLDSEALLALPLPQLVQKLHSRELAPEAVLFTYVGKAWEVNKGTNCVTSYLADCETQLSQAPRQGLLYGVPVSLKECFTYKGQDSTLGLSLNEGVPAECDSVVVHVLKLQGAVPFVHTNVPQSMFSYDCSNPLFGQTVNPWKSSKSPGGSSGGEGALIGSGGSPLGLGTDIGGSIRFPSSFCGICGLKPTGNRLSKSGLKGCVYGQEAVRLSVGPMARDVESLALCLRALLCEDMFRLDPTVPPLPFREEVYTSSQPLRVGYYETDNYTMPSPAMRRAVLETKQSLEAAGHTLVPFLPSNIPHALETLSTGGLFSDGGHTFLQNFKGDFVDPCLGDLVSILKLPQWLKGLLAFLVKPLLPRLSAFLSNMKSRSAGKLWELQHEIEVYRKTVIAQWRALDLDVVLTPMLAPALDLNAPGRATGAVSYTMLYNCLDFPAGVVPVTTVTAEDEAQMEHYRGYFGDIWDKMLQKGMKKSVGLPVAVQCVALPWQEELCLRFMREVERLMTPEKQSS

[3] = target: T3, Monoglyceride lipase (Homo sapiens) (UniProt Q99685); assay: Inhibition of human MAGL expressed in HEK293 cells at 10 uM pre-incubated for 10 mins before 2-AG substrate addition by HPLC method; assay type: cell-based
T3 sequence (whole entry): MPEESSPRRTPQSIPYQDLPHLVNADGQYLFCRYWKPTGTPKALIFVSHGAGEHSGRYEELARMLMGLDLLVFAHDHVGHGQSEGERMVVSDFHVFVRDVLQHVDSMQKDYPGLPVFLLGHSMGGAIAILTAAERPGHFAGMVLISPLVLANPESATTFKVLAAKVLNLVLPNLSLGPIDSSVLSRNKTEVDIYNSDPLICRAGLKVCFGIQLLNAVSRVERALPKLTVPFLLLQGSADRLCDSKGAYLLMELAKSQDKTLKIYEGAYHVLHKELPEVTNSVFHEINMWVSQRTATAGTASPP
Procedure, shortened: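 Lysates of hMAGL-overexpressing HEK293 cells in 50 mM Tris–HCl pH 7.4 with 1 mM EDTA. After a 10 min preincubation with inhibitor or DMSO, 2-AG was added (final 50 µM) and incubated 10 min at 37 °C. The reaction was stopped and samples centrifuged. Arachidonic acid formation and 2-AG depletion were measured by HPLC. Replicates as for the FAAH assay.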

[4] = target: T1, Monoacylglycerol lipase ABHD6 (Homo sapiens); assay: Inhibition of human ABHD6 expressed in HEK293 cells assessed as remaining enzyme activity by measuring reduction in glycerol production from 1-AG hydrolysis at 1 uM pre-incubated for 30 mins before 1-AG substrate addition and measured 90 mins post substrate addition by fluorescence method; values are per cent of control
[5] = target: T4, Lysophosphatidylserine lipase ABHD12 (Homo sapiens) (UniProt Q8N2K0); assay: Inhibition of human ABHD12 expressed in HEK293 cells assessed as remaining enzyme activity at 1 uM pre-incubated for 10 mins before 2-AG substrate addition by HPLC method; assay type: cell-based
T4 sequence (whole entry): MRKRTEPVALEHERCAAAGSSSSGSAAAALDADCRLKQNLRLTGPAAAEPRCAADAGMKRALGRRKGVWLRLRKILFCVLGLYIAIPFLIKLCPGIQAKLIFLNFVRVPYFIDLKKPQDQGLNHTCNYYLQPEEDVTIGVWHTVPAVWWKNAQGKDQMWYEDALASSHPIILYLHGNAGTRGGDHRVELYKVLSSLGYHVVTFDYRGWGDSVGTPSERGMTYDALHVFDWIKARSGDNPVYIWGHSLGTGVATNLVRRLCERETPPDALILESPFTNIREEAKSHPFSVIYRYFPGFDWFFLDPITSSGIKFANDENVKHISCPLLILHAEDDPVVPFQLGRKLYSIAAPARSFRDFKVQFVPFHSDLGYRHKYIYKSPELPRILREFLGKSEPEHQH

| inhibition [1] | inhibition [2] | inhibition [3] | residual activity [4] | inhibition [5] | Structure (SMILES) |
| --- | --- | --- | --- | --- | --- |
| Active | – | – | – | – | CCCCCCCCCCC[C@@H](C[C@@H]1OC(=O)[C@H]1CCCCCC)OC(=O)[C@H](CC(C)C)NC=O |
| – | inactive | 30% | 63% | inactive | CCOc1nn(Cc2cccc([N+](=O)[O-])c2)c(=O)o1 |

Reference: ChEMBL document CHEMBL3612019, “Revisiting 1,3,4-Oxadiazol-2-ones: Utilization in the Development of ABHD6 Inhibitors” (Bioorg Med Chem, 2015)
